Measured values of several laboratories.
Protocols differ between the studies behind these lines.
PBK: Lymphokine-activated killer T-cell-originated protein kinase (PBK, Homo sapiens, UniProt Q96KB5)
SIRT6: NAD-dependent protein deacylase sirtuin-6 (SIRT6, Homo sapiens, UniProt Q8N6T7)
VRK1: Serine/threonine-protein kinase VRK1 (VRK1, Homo sapiens, UniProt Q99986)
PDK4: [Pyruvate dehydrogenase (acetyl-transferring)] kinase isozyme 4, mitochondrial (PDK4, Homo sapiens, UniProt Q16654)

SMILES	target	effect on	mode	technique	concentration	endpoint	value
Cn1c2c(c3ccc(Cl)c(Cl)c31)C(C#N)C1(CCOCC1)NC2=O (stereo not drawn)	PBK	thermal stability		DSF	10 µM	ΔTm	-0.4 °C
Cc1cnc(NC2CCOCC2)nc1-n1cnc(C(=O)NC(CN)c2cc(F)cc(Cl)c2)c1 (stereo not drawn)	Angiopoietin-1 receptor (TEK, Homo sapiens, UniProt Q02763, R849W)	enzyme activity	inhibitor	radiometric	1 µM	remaining activity	100%
NCCc1ccc(C(=O)NOCc2ccc(C(F)(F)F)cc2)cc1	SIRT6	enzyme activity	inhibitor	fluorescence	100 µM	inhibition	88.4%
Nc1nonc1-n1cc(C(=O)N/N=C/c2ccccc2Cl)nn1	SIRT6	enzyme activity	inhibitor	fluorescence	100 µM	remaining activity	22.8%
Cn1c2c(c3ccccc31)C(C#N)C(C)(C)NC2=O (stereo not drawn)	VRK1	thermal stability		DSF	10 µM	ΔTm	-0.1 °C
Cc1cccc(Sc2ccc(CONC(=O)c3ccc(C(N)=O)cc3)cc2C(F)(F)F)c1	SIRT6	enzyme activity	inhibitor	fluorescence	100 µM	inhibition	100%
CC/C(=N\NC(=O)NCc1cccc(O)c1)c1ccc(O)c(C)c1O	ALK tyrosine kinase receptor (ALK, Homo sapiens, UniProt Q9UM73, C1156Y)	enzyme activity	inhibitor		0.1 µM	inhibition	2.3%
NC(=O)c1ccc(C(=O)NOCc2ccccc2Cl)cc1	SIRT6	enzyme activity	inhibitor	fluorescence	100 µM	inhibition	78.2%
COc1cc(Cl)c(C(=O)N[C@@H](CN[C@H]2CC[C@@H](N)CC2)Cc2ccc(C#N)cc2)cc1-c1ccc(CN[C@H](C)c2ccc(C)cc2)o1	PDK4	enzyme activity	inhibitor		1 µM	remaining activity	103%
Cn1c2c(Cl)c(Cl)ccc2c2cc[nH]c(=O)c21	PBK	thermal stability		DSF	10 µM	ΔTm	-0.6 °C
Cc1cc(NC(=O)c2cccc3cc(-c4cccc5[nH]nc(N)c45)ccc23)ccc1F	Angiopoietin-1 receptor (TEK, Homo sapiens, UniProt Q02763)	enzyme activity	inhibitor		0.1 µM	activity vs control	96%
Cn1c2c(c3ccc(Cl)c(Cl)c31)C(C#N)C1(CCCC1)NC2=O (stereo not drawn)	VRK1	thermal stability		DSF	10 µM	ΔTm	0 °C
Nc1nonc1-n1cc(C(=O)N/N=C/c2ccc([N+](=O)[O-])cc2O)nn1	SIRT6	enzyme activity	inhibitor	fluorescence	100 µM	remaining activity	20.6%
NC(=O)c1ccc(C(=O)NOCc2cccc(Br)c2)cc1	SIRT6	enzyme activity	inhibitor	fluorescence	100 µM	inhibition	82.3%
Cc1cnc(Nc2ccc(OCCN3CCCC3)cc2)nc1Nc1cccc(S(=O)(=O)NC(C)(C)C)c1	Bromodomain-containing protein 7 (BRD7, Homo sapiens, UniProt Q9NPI1)	thermal stability		DSF	10 µM	ΔTm	0.22 °C
Cn1c2c(c3ccc(Cl)c(Cl)c31)C(C#N)C1(CCNCC1)NC2=O (racemic)	PBK	thermal stability		DSF	10 µM	ΔTm	-0.9 °C
NC(=O)c1ccc(C(=O)NOCc2ccc3nccnc3c2)cc1	SIRT6	enzyme activity	inhibitor	fluorescence	100 µM	inhibition	61.4%

SMILES	target	effect on	mode	technique	concentration	endpoint	value
Nc1nonc1-n1cc(C(=O)N/N=C/c2ccc(F)cc2)nn1	SIRT6	enzyme activity	inhibitor	fluorescence	100 µM	remaining activity	43%
NS(=O)(=O)c1ccc(C(=O)NOCc2ccccc2)cc1	SIRT6	enzyme activity	inhibitor	fluorescence	100 µM	inhibition	47.4%
Cc1ccc(C(=O)Nc2ccc(CN3CCN(C)CC3)c(C(F)(F)F)c2)cc1C#Cc1cnc2cccnn12	Mitogen-activated protein kinase 6 (MAPK6, Homo sapiens, UniProt Q16659)	enzyme activity	inhibitor		23.5 nM	remaining activity	100%
CNC(=O)c1ccc(C(=O)NOCc2ccc(C(F)(F)F)cc2)cc1	SIRT6	enzyme activity	inhibitor	fluorescence	100 µM	inhibition	35.3%
Nc1nonc1-n1cc(C(=O)N/N=C/c2ccccc2C(=O)O)nn1	SIRT6	enzyme activity	inhibitor	fluorescence	100 µM	remaining activity	84.2%
Cc1ccc(C(=O)NCc2ccsc2)cc1C#Cc1cn(C(C)C)c2ncnc(N)c12	PDK4	enzyme activity	inhibitor		1 µM	activity vs control	119%
Nc1nonc1-n1cc(C(=O)N/N=C/c2cccc([N+](=O)[O-])c2O)nn1	SIRT6	enzyme activity	inhibitor	fluorescence	100 µM	remaining activity	41.4%
CCC1(CC)NC(=O)c2c(c3ccc(Cl)c(Cl)c3n2C)C1C#N (stereo not drawn)	PBK	thermal stability		DSF	10 µM	ΔTm	0 °C
COC(=O)c1ccc(O)c(/C=N/NC(=O)c2cn(-c3nonc3N)nn2)c1	SIRT6	enzyme activity	inhibitor	fluorescence	100 µM	remaining activity	99.6%
O=C(Nc1ccc(S(=O)(=O)N2CCC(Cl)CC2)cc1)c1ccc([N+](=O)[O-])o1	Voltage-dependent N-type calcium channel subunit alpha-1B (Cacna1b, Rattus norvegicus, UniProt Q02294)	cell-free assay			10 µM	inhibition	18%
Nc1nonc1-n1cc(C(=O)N/N=C/c2ccco2)nn1	SIRT6	enzyme activity	inhibitor	fluorescence	100 µM	remaining activity	40.9%
Cn1c2c(c3ccc(Cl)c(Cl)c31)C(C#N)C(C)(C)NC2=O (stereo not drawn)	VRK1	thermal stability		DSF	10 µM	ΔTm	0.1 °C
Nc1nonc1-n1cc(C(=O)N/N=C/c2ccc(O)c(O)c2O)nn1	SIRT6	enzyme activity	inhibitor	fluorescence	100 µM	remaining activity	51.3%
N#CC1c2c([nH]c3c(Cl)c(Cl)ccc23)C(=O)NC12CCCCC2 (racemic)	PBK	thermal stability		DSF	10 µM	ΔTm	0.8 °C
NC(=O)c1ccc(C(=O)NOCc2ccc(C(F)(F)F)cc2)cc1	SIRT6	enzyme activity	inhibitor	fluorescence	100 µM	inhibition	87%
Nc1ncnc2occ(-c3ccc(NC(=O)Nc4cc(C(F)(F)F)ccc4F)cc3)c12	Serine/threonine-protein kinase TNNI3K (TNNI3K, Homo sapiens, UniProt Q59H18)	cell-free assay			20 µM	remaining signal	1.5%
